From PMC12783166 (Clinical Pharmacokinetics, 2025)

Assay: Individual predicted steady-state exposures
Type: in vivo, human
Method in brief: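 Steady-state AUC24, Ctrough, Cmax and Cavg were derived from each individual's Bayesian post hoc estimates from the final three-compartment population PK model, with sequential zero-/first-order lagged absorption. Values are summarised per […] as mean (SD) and median (5th–95th percentile).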

## C[C@@H]1[C@H](c2c(F)ccc(F)c2F)C[C@H](NC(=O)c2cnc3c(c2)C[C@@]2(C3)C(=O)Nc3ncccc32)C(=O)N1CC(F)(F)F [atogepant, Atogepant]
ADVANCE EM, 10 mg QD
  Cavg, Mean (SD): 21.9 (14) ng/mL
  Cavg, Median (5th to 95th percentile): 19.3 (5.35–163) ng/mL
  Ctrough, Mean (SD): 3.24 (3.1) ng/mL
  Ctrough, Median (5th to 95th percentile): 2.62 (0.576–35.2) ng/mL
  Time above ½EC90 (4.2 ng/mL or 7 nM), Mean (SD): 18.1 (3.8) hr
  Time above ½EC90 (4.2 ng/mL or 7 nM), Median (5th to 95th percentile): 18.0 (8.00–24.0) hr
ADVANCE EM, 30 mg QD
  Cavg, Mean (SD): 76.1 (54) ng/mL
  Cavg, Median (5th to 95th percentile): 65.1 (19.0–466) ng/mL
  Ctrough, Mean (SD): 12.0 (16) ng/mL
  Ctrough, Median (5th to 95th percentile): 8.85 (2.02–202) ng/mL
  Time above ½EC90 (4.2 ng/mL or 7 nM), Mean (SD): 23.7 (1.2) hr
  Time above ½EC90 (4.2 ng/mL or 7 nM), Median (5th to 95th percentile): 24.0 (16.0–24.0) hr
ADVANCE EM, 60 mg QD
  Cavg, Mean (SD): 156 (94) ng/mL
  Cavg, Median (5th to 95th percentile): 134 (33.9–874) ng/mL
  Ctrough, Mean (SD): 23.8 (30) ng/mL
  Ctrough, Median (5th to 95th percentile): 18.4 (3.63–373) ng/mL
  Time above ½EC90 (4.2 ng/mL or 7 nM), Mean (SD): 24.0 (0.22) hr
  Time above ½EC90 (4.2 ng/mL or 7 nM), Median (5th to 95th percentile): 24.0 (21.5–24.0) hr
CGP-MD-01 EM, 10 mg QD
  Cavg, Mean (SD): 19.2 (6.7) ng/mL
  Cavg, Median (5th to 95th percentile): 19.3 (7.01–52.2) ng/mL
  Ctrough, Mean (SD): 2.80 (1.4) ng/mL
  Ctrough, Median (5th to 95th percentile): 2.58 (0.738–9.95) ng/mL
  Time above ½EC90 (4.2 ng/mL or 7 nM), Mean (SD): 17.8 (3.5) hr
  Time above ½EC90 (4.2 ng/mL or 7 nM), Median (5th to 95th percentile): 18.0 (9.00–24.0) hr
CGP-MD-01 EM, 30 mg BID
  Cavg, Mean (SD): 162 (85) ng/mL
  Cavg, Median (5th to 95th percentile): 132 (50.6–476) ng/mL
  Ctrough, Mean (SD): 60.7 (44) ng/mL
  Ctrough, Median (5th to 95th percentile): 44.5 (13.3–277) ng/mL
  Time above ½EC90 (4.2 ng/mL or 7 nM), Mean (SD): 12.0 (0.0) hr
  Time above ½EC90 (4.2 ng/mL or 7 nM), Median (5th to 95th percentile): 12.0 (12.0–12.0) hr
CGP-MD-01 EM, 30 mg QD
  Cavg, Mean (SD): 71.3 (36) ng/mL
  Cavg, Median (5th to 95th percentile): 66.2 (30.6–310) ng/mL
  Ctrough, Mean (SD): 11.2 (16) ng/mL
  Ctrough, Median (5th to 95th percentile): 8.97 (3.68–203) ng/mL
  Time above ½EC90 (4.2 ng/mL or 7 nM), Mean (SD): 24.0 (0.19) hr
  Time above ½EC90 (4.2 ng/mL or 7 nM), Median (5th to 95th percentile): 24.0 (21.5–24.0) hr
CGP-MD-01 EM, 60 mg BID
  Cavg, Mean (SD): 331 (200) ng/mL
  Ctrough, Mean (SD): 133 (140) ng/mL
  Ctrough, Median (5th to 95th percentile): 101 (26.1–972) ng/mL
  Time above ½EC90 (4.2 ng/mL or 7 nM), Mean (SD): 12.0 (0.0) hr
  Time above ½EC90 (4.2 ng/mL or 7 nM), Median (5th to 95th percentile): 12.0 (12.0–12.0) hr
CGP-MD-01 EM, 60 mg QD
  Cavg, Mean (SD): 152 (93) ng/mL
  Cavg, Median (5th to 95th percentile): 144 (39.5–992) ng/mL
  Ctrough, Mean (SD): 23.6 (30) ng/mL
  Ctrough, Median (5th to 95th percentile): 19.5 (5.07–335) ng/mL
  Time above ½EC90 (4.2 ng/mL or 7 nM), Mean (SD): 24.0 (0.0) hr
  Time above ½EC90 (4.2 ng/mL or 7 nM), Median (5th to 95th percentile): 24.0 (24.0–24.0) hr
ELEVATE EM, 60 mg QD
  Cavg, Mean (SD): 147 (75) ng/mL
  Cavg, Median (5th to 95th percentile): 138 (12.5–474) ng/mL
  Ctrough, Mean (SD): 15.4 (13) ng/mL
  Ctrough, Median (5th to 95th percentile): 13.4 (2.70–98.1) ng/mL
  Time above ½EC90 (4.2 ng/mL or 7 nM), Mean (SD): 23.9 (0.79) hr
  Time above ½EC90 (4.2 ng/mL or 7 nM), Median (5th to 95th percentile): 24.0 (17.5–24.0) hr
PROGRESS CM, 30 mg BID
  Cavg, Mean (SD): 157 (87) ng/mL
  Cavg, Median (5th to 95th percentile): 135 (33.1–571) ng/mL
  Ctrough, Mean (SD): 56.1 (43) ng/mL
  Ctrough, Median (5th to 95th percentile): 42.4 (8.87–269) ng/mL
  Time above ½EC90 (4.2 ng/mL or 7 nM), Mean (SD): 24.0 (0.0) hr
  Time above ½EC90 (4.2 ng/mL or 7 nM), Median (5th to 95th percentile): 24.0 (24.0–24.0) hr
PROGRESS CM, 60 mg QD
  Cavg, Mean (SD): 139 (85) ng/mL
